According to ChEMBL document CHEMBL4765251, “Efficient identification of novel anti-glioma lead compounds by machine learning models” (Eur J Med Chem, 2020):
Activity calls are given as the source filed them. The calls are words filed in the database; no cut-off is given here.

How the values were obtained:
[1] = Toxicity in C57BL/6 mouse xenografted with C57BL/6 mouse GL261 cells at 100 mg/kg, po administered via gavage once daily for 10 days starting from 7 days post tumor cell inoculation; format: organism-based; conditions: in vivo, 240 h, dose 100 mg/kg/day, time 10 day
Outline: (§1)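 Orthotopic model: 5x10^4 GL261 cells in 2 µL serum-free DMEM injected into the right hemisphere of 60-day-old male and female C57BL/6 mice (17-25 g) under ketamine/xylazine. Treatment began 7 days later, n=9 per group. Compound was given in 0.9% saline with 10% DMSO and 0.3% Tween-80, as 100 µL ip or 200 µL by gavage. Body weight change (final minus initial) and mortality were monitored.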

[2] = Selectivity index, ratio of CC50 for Wistar rat astrocytes to EC50 for rat C6 cells
Outline: (§2)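 Selectivity index is astrocyte CC50 divided by the glioma-line EC50, both from 72 h SRB assays. No index is given when astrocyte cytotoxicity could not be calculated at the highest concentration tested.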

C6 [3] = test: Antiproliferative activity against rat C6 cells assessed as cell growth inhibition measured after 72 hrs by SRB assay; format: functional, cell-based; conditions: C6, 72 h
U-251 = test: Antiproliferative activity against human U251MG cells assessed as cell growth inhibition measured after 72 hrs by SRB assay; format: functional, cell-based; conditions: U-251, 72 h
[4] = Hepatotoxicity in C57BL/6 mouse xenografted with C57BL/6 mouse GL261 cells assessed as serum ALP level at 100 mg/kg, po or ip administered once daily for 10 days starting from 7 days post tumor cell inoculation and measured on day 17 (reference value: 19.1 +/- 8.9 U/L); format: toxicity, organism-based; conditions: in vivo, 240 h, dose 100 mg/kg/day, time 10 day
[5] = (§3) Inhibition of TrxR in rat liver assessed as reduction in TNB formation using DTNB and NADPH as substrate preincubated with enzyme for 15 mins followed by NADPH addition by absorbance based analysis; format: tissue-based
Outline: (§4)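 TrxR activity was measured at 37 °C in 100 mM potassium phosphate pH 7.0 with 2 mg/mL DTNB and 0.01 mg/mL enzyme. Enzyme was preincubated for 15 min with compound or DMSO, then the reaction was started with 0.2 mg/mL NADPH. TNB formation was followed at 412 nm (ε 13.6 mM-1 cm-1). Assays were run in duplicate, with enzyme-free blanks subtracted.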

Rattus norvegicus [6] = species: Rattus norvegicus; test: as §3; format: tissue-based; outline: as §4
[7] = Hematological toxicity in C57BL/6 mouse xenografted with C57BL/6 mouse GL261 cells assessed as WBC level in blood at 100 mg/kg, po or ip administered once daily for 10 days starting from 7 days post tumor cell inoculation and measured on day 17 (reference value: 8.6 +/- 1.6x10^3/uL); format: organism-based; conditions: in vivo, 240 h, dose 100 mg/kg/day, time 10 day
[8] = Hematological toxicity in C57BL/6 mouse xenografted with C57BL/6 mouse GL261 cells assessed as hematocrit level in blood at 100 mg/kg, po or ip administered once daily for 10 days starting from 7 days post tumor cell inoculation and measured on day 17 (reference value: 44.5 +/- 1.8%); format: organism-based; conditions: in vivo, 240 h, dose 100 mg/kg/day, time 10 day
[9] = Toxicity in C57BL/6 mouse xenografted with C57BL/6 mouse GL261 cells assessed as mortality at 100 mg/kg, ip administered once daily for 10 days starting from 7 days post tumor cell inoculation; format: organism-based; conditions: in vivo, 240 h, dose 100 mg/kg/day, time 10 day; outline: as §1
[10] = Selectivity index, ratio of CC50 for Wistar rat astrocytes to EC50 for human U-251 MG cells; outline: as §2
U-87 MG = test: Antiproliferative activity against human U87MG cells assessed as cell growth inhibition measured after 72 hrs by SRB assay; format: functional, cell-based, U-87MG ATCC
Outline: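 U87MG human glioma cells grown in DMEM with 10% FBS at 37 °C, used up to 30 passages and treated at 40-50% confluence. Exposed to 0.1-100 µM for 72 h, with DMSO at most 0.1% final. TCA-fixed, stained with SRB, dye solubilized in Tris pH 10.5, read at 510 nm, expressed as % of DMSO controls. Mean ± SD of three independent assays.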

[11] = Cytotoxicity against Wistar rat astrocytes assessed as cell growth inhibition measured after 72 hrs by SRB assay; format: cell-based, Astrocyte
Outline: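 Primary astrocytes taken from the cortex of 2-day-old Wistar rats by mechanical dissociation, grown on poly-L-lysine in high-glucose DMEM and treated at 90% confluence (12-15 days). Exposed to 0.1-100 µM for 72 h, then SRB assay with absorbance read at 510 nm against DMSO controls. Mean ± SD of three independent assays.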

[12] = Toxicity in C57BL/6 mouse xenografted with C57BL/6 mouse GL261 cells assessed as body weight at 100 mg/kg, ip administered once daily for 10 days starting from 7 days post tumor cell inoculation; format: organism-based; conditions: in vivo, 240 h, dose 100 mg/kg/day, time 10 day; outline: as §1
GL261 [13] = test: Antitumor activity against C57BL/6 mouse GL261 cells xenografted in C57BL/6 mouse assessed as reduction in tumor volume at 10 to 100 mg/kg, po administered via gavage once daily for 10 days starting from 7 days post tumor cell inoculation and measured on day 17; format: functional, organism-based; conditions: dose 10-100 mg/kg/day, time 10.0 day
Outline: (§5)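 GL261 cells (5x10^4 in 2 µL DMEM) were injected into the right hemisphere of 60-day-old male and female C57BL/6 mice (17-25 g) under ketamine/xylazine. From day 7, mice received compound once daily for 10 days (n=9 per group), by gavage (200 µL) or ip (100 µL). Vehicle was 0.9% saline with 10% DMSO and 0.3% Tween-80. Tumor volume was taken as the summed segmented areas of three H&E coronal sections.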

C6 [14] = test: Antiproliferative activity against rat C6 cells assessed as cell growth inhibition measured after 72 hrs in presence of 0.0001 to 0.001% Triton X-100 by SRB assay; format: functional, cell-based
Outline: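 Rat C6 glioma cells were incubated for 72 h in medium with no detergent or with 0.0001% or 0.001% Triton X-100, as a check for aggregation-based cytotoxicity. Viability was read by SRB assay and an EC50 was derived from concentration-response curves. Mean ± SD of three independent assays.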

[15] = Hematological toxicity in C57BL/6 mouse xenografted with C57BL/6 mouse GL261 cells assessed as blood glucose level at 100 mg/kg, po or ip administered once daily for 10 days starting from 7 days post tumor cell inoculation and measured on day 17 (reference value: 108 +/- 13 mg/dl); format: organism-based; conditions: in vivo, 240 h, dose 100 mg/kg/day, time 10 day
C6 [16] = test: Antiproliferative activity against rat C6 cells assessed as cell growth inhibition preincubated with NAC for 1 hr prior to compound challenge and measured after 72 hrs by SRB assay; format: functional, cell-based
Outline: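 C6 cells were pretreated with 2 mM N-acetylcysteine for 1 h, then exposed to compound for 72 h. Viability was measured by SRB assay relative to DMSO-treated controls. Auranofin served as the reference thiol-reactive control.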

[17] = Toxicity in C57BL/6 mouse xenografted with C57BL/6 mouse GL261 cells assessed as mortality at 100 mg/kg, po administered via gavage once daily for 10 days starting from 7 days post tumor cell inoculation; format: organism-based; conditions: in vivo, 240 h, dose 100 mg/kg/day, time 10 day; outline: as §1
[18] = Antitumor activity against C57BL/6 mouse GL261 cells xenografted in C57BL/6 mouse assessed as reduction in tumor volume at 100 mg/kg, ip administered once daily for 10 days starting from 7 days post tumor cell inoculation and measured on day 17; format: functional; conditions: C57BL/6, GL261, ip, 240 h, time 10 day; outline: as §5
[19] = Toxicity in C57BL/6 mouse xenografted with C57BL/6 mouse GL261 cells at 100 mg/kg, ip administered once daily for 10 days starting from 7 days post tumor cell inoculation; format: organism-based; conditions: in vivo, 240 h, dose 100 mg/kg/day, time 10 day; outline: as §1
[20] = Hepatotoxicity in C57BL/6 mouse xenografted with C57BL/6 mouse GL261 cells assessed as serum ALT level at 100 mg/kg, po or ip administered once daily for 10 days starting from 7 days post tumor cell inoculation and measured on day 17 (reference value: 7.6 +/- 4.2 U/L); format: toxicity, organism-based; conditions: in vivo, 240 h, dose 100 mg/kg/day, time 10 day
Rattus norvegicus [21] = species: Rattus norvegicus; test: Inhibition of TrxR in rat liver assessed as reduction in TNB formation using DTNB and NADPH as substrate at 100 uM preincubated with enzyme for 15 mins followed by NADPH addition by absorbance based analysis; format: tissue-based; outline: as §4
[22] = Selectivity index, ratio of CC50 for Wistar rat astrocytes to EC50 for human U87MG cells; outline: as §2
[23] = Nephrotoxicity in C57BL/6 mouse xenografted with C57BL/6 mouse GL261 cells assessed as serum creatinine level at 100 mg/kg, po or ip administered once daily for 10 days starting from 7 days post tumor cell inoculation and measured on day 17 (reference value: 0.4 +/- 0.3 mg/dl); format: toxicity, organism-based; conditions: in vivo, 240 h, dose 100 mg/kg/day, time 10 day
[24] = Toxicity in C57BL/6 mouse xenografted with C57BL/6 mouse GL261 cells assessed as body weight at 100 mg/kg, po administered via gavage once daily for 10 days starting from 7 days post tumor cell inoculation; format: organism-based; conditions: in vivo, 240 h, dose 100 mg/kg/day, time 10 day; outline: as §1
GL261 [25] = test: Antitumor activity against C57BL/6 mouse GL261 cells xenografted in C57BL/6 mouse assessed as reduction in tumor volume at 20 mg/kg, ip administered once daily for 10 days starting from 7 days post tumor cell inoculation and measured on day 17; format: functional, organism-based; conditions: dose 20.0 mg/kg/day, time 10.0 day
GL261 [26] = test: Antitumor activity against C57BL/6 mouse GL261 cells xenografted in C57BL/6 mouse assessed as reduction in tumor volume at 20 mg/kg, po administered via gavage once daily for 10 days starting from 7 days post tumor cell inoculation and measured on day 17; format: functional, organism-based; conditions: dose 20.0 mg/kg/day, time 10.0 day
Astrocyte = test: Cytotoxicity against Wistar rat astrocytes assessed as cell growth inhibition at 100 uM measured after 72 hrs by SRB assay; format: cell-based

Structure (SMILES): Cc1cccc(C(=O)/C=C/c2ccc([N+](=O)[O-])o2)c1
- Activity [1]: Non-Toxic
- Ratio CC50/EC50 [2]: 24.8
- EC50 (C6 [3]): 2.1 µM
- EC50 (U-251): 2.3 µM
- Activity [4]: 20.3 U/L
- IC50 [5]: 25 µM
- inhibition (Rattus norvegicus [6]): Dose-dependent effect
- Activity [7]: 8.4 10^3 /uL
- Activity [8]: 46%
- Activity [9]: Non-Toxic
- Ratio CC50/EC50 [10]: 22.7
- EC50 (U-87 MG): 3.3 µM
- CC50 at 72 h [11]: 52.2 µM
- Activity [12]: Non-Toxic
- Activity (GL261 [13]): inactive
- Activity (C6 [14]): Active
- Activity [15]: 108 mg/dL
- Activity (C6 [16]): inactive
- Activity [17]: Non-Toxic
- inhibition in vivo at 100 mg/kg/day [18]: 43.8%
- Activity [19]: Non-Toxic
- Activity [20]: 6.2 U/L
- inhibition (Rattus norvegicus [21]): 95.2%
- Ratio CC50/EC50 [22]: 15.8
- Activity [23]: 0.4 mg/dL
- Activity [24]: Non-Toxic

Structure (SMILES): CCCCc1ccc(C(=O)/C=C/c2ccc([N+](=O)[O-])o2)cc1
- Activity [1]: Non-Toxic
- Ratio CC50/EC50 [2]: 24.2
- EC50 (C6 [3]): 1.7 µM
- EC50 (U-251): 3.9 µM
- Activity [4]: 22.2 U/L
- IC50 [5]: 25 µM
- inhibition (Rattus norvegicus [6]): Dose-dependent effect
- Activity [7]: 9.5 10^3 /uL
- Activity [8]: 45.5%
- Activity [9]: Non-Toxic
- Ratio CC50/EC50 [10]: 10.6
- EC50 (U-87 MG): 5.8 µM
- CC50 at 72 h [11]: 41.2 µM
- Activity [12]: Non-Toxic
- Activity (GL261 [13]): inactive
- Activity (C6 [14]): Active
- Activity [15]: 94 mg/dL
- Activity (C6 [16]): inactive
- Activity [17]: Non-Toxic
- Activity [19]: Non-Toxic
- Activity [20]: 19.8 U/L
- inhibition (Rattus norvegicus [21]): 80.7%
- Ratio CC50/EC50 [22]: 7.1
- Activity [23]: 0.3 mg/dL
- Activity [24]: Non-Toxic

Structure (SMILES): O=C(/C=C/c1ccc([N+](=O)[O-])o1)c1cccc(Br)c1
- Activity [1]: Non-Toxic
- Ratio CC50/EC50 [2]: 25.4
- EC50 (C6 [3]): 1.4 µM
- EC50 (U-251): 5.8 µM
- Activity [4]: 20.6 U/L
- Activity [7]: 9.2 10^3 /uL
- Activity [8]: 45.3%
- Activity [9]: Non-Toxic
- Ratio CC50/EC50 [10]: 6.1
- EC50 (U-87 MG): 6.8 µM
- CC50 at 72 h [11]: 35.6 µM
- Activity [12]: Non-Toxic
- Activity (GL261 [13]): inactive
- Activity (C6 [14]): Active
- Activity [15]: 109 mg/dL
- Activity (C6 [16]): inactive
- Activity [17]: Non-Toxic
- inhibition in vivo at 100 mg/kg/day [18]: 41.3%
- Activity [19]: Non-Toxic
- Activity [20]: 9.9 U/L
- inhibition (Rattus norvegicus [21]): 78.7%
- Ratio CC50/EC50 [22]: 5.2
- Activity [23]: 0.5 mg/dL
- Activity [24]: Non-Toxic

Structure (SMILES): Cn1nnc2c(C(N)=O)ncn2c1=O [TEMOZOLOMIDE]
- Activity (GL261 [25]): Active
- EC50 (C6 [3]): 60.5 µM
- EC50 (U-251): > 200 µM
- Activity (GL261 [26]): inactive
- EC50 (U-87 MG): > 200 µM
- Activity (Astrocyte): Non-Toxic
